Published values of several laboratories.
Protocols differ between the studies behind these lines.
Target: Calcium/calmodulin-dependent protein kinase kinase 2 (CAMKK2, Homo sapiens, UniProt Q96RR4)

| SMILES | assay | setting | remaining binding |
| --- | --- | --- | --- |
| COc1ncc2cc3ccccc3nc2c1C#N | cell-free assay, competition with immobilised ligand | 5 µM | 96% |
| CC(C)CC(=O)N1CCc2nc(-c3ccc(Br)cc3)nc(N(C)Cc3ccccc3)c2C1 | cell-free assay, competition with immobilised ligand | 0.1 µM | 100% |
| O=C(NCCCN1CCOCC1)c1ccc(Nc2nccc(-c3cc4ccccc4s3)n2)cc1 | binding, competition with immobilised ligand | 1 µM | 81% |
| COc1cnc(Nc2cccc(S(N)(=O)=O)c2)nc1N1CCN(c2ccccc2)C(=O)C1 | binding, competition with immobilised ligand | 1 µM | 100% |
| CNC(=O)c1ccc(Nc2ncc(C(F)(F)F)c(NCc3nccnc3N(C)S(C)(=O)=O)n2)cc1 | cell-free assay, competition with immobilised ligand | 0.1 µM | 68% |
| CN(C)c1ncc(F)c(-c2cnn3ncccc23)n1 | binding | 1 µM | 86% |
| O=C(NCC1CCOCC1)c1n[nH]cc1NC(=O)c1c(F)cccc1F | binding, competition with immobilised ligand | 1 µM | 68% |
| C[C@@H]1CCN(c2nccc(-c3cnn4ncccc34)n2)C1 | binding | 1 µM | 72% |
| CC1=C(C#N)C(c2ccc3c(c2)c(NC(=O)c2ccccc2C)nn3C)C(C#N)=C(C)N1 | cell-free assay, competition with immobilised ligand | 1 µM | 100% |
| C[C@@H](c1ccc(-n2cnc3c(N)ncnc32)cc1)N1CCc2nn(C)c(Cc3ccccc3)c2C1=O | binding, competition with immobilised ligand | 0.1 µM | 94% |
| N[C@@H]1CCN(c2nccc(-c3cnn4ncccc34)n2)C1 | binding | 1 µM | 100% |
| O=C(c1ccc(Nc2nccc(-c3cc4ccccc4s3)n2)cc1)N1CCC(N2CCCC2)CC1 | binding, competition with immobilised ligand | 1 µM | 82% |
| Cc1cnn2ncc(-c3ccnc(N(C)C)n3)c2c1 | binding | 1 µM | 63% |
| Nc1ncc2c(n1)-c1c([nH]c3ccc(C#CC4CC4)cc13)CCCC2 | binding, competition with immobilised ligand | 1 µM | 94% |
| CCC(=N\O)/C(C)=C/c1ccc(F)cc1 | cell-free assay, competition with immobilised ligand | 1 µM | 98% |
| COc1cnc(Nc2cccc(S(N)(=O)=O)c2)nc1N1CCN(c2ccccc2)CC1 | binding, competition with immobilised ligand | 1 µM | 92% |
| Cc1cc(NC(=O)c2cccc(S(F)(F)(F)(F)F)c2)cc(-n2ccn3nc(-c4cccnc4)cc23)c1 | cell-free assay, competition with immobilised ligand | 1 µM | 99.6% |
| COc1ccnn2ncc(-c3ccnc(N(C)C)n3)c12 | binding | 1 µM | 80% |
| O=C(O)[C@@H]1[C@@H](Cn2nnc3ccccc3c2=O)CC[C@H]1C(=O)c1ccc(OCCC2CCOCC2)cc1 | cell-free assay, competition with immobilised ligand | 1 µM | 100% |
| c1cnn2ncc(-c3ccnc(N4CCC45COC5)n3)c2c1 | binding | 1 µM | 80% |
